Several values for one entry are separate records, joined by “and”; a condition that tells them apart may be missing. Identical values can stand only once.
These molecules were tested on Fibroblast (assay: Multiplex assay against human fibroblast). Settings: 12 h, 1 µM, compound concentration 1 uM.
Assay type: toxicity, cell-based
Method in brief: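 At seeding, live cells were stained with Hoechst33342, BioTracker Green Microtubule Cytoskeleton Dye, MitoTracker Red and Annexin V Alexa Fluor 680. After compound addition they were imaged on a CQ1 microscope at 37°C and 5% CO2, and CellPathfinder machine-learning gating sorted them into Hoechst high-intensity objects or normal cells, with normal cells further split into healthy, pyknosed or fragmented nuclei and pyknosed cells into mitotic or apoptotic. Tubulin, mitochondrial-mass and membrane-permeability phenotypes are given as per cents of cells with healthy nuclei.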

Structure (SMILES)	Population Apoptotic (%)	Population Fragmented Nuclei (%)	Population Healthy Nuclei (%)	Population Hoechst High Intensity Objects (%)	Population Membrane Permeable-Phenotype (%)	Population Mitochondria Different-Phenotype (%)	Population Mitotic Cells (%)	Population Normal (%)	Population Pyknosed Nuclei (%)	Population Tubulin-Different-Phenotype (%)
CC(C)COc1ccc(CNC(=O)N(Cc2ccc(F)cc2)C2CCN(C)CC2)cc1 [PIMAVANSERIN]	65% and 61%	24% and 40%	62% and 42%	0% and 1%	0% and 7%	12% and 4%	34% and 38%	100% and 98%	12% and 16%	35% and 82%
CC(C)(C)c1ccc(CSc2cnn(C(C)(C)C)c(=O)c2Cl)cc1 [PYRIDABEN]	46% and 44%	15% and 27%	66% and 47%	1% and 4%	3% and 12%	1% and 7%	53% and 55%	98% and 95%	17% and 25%	28% and 57%

Same assay, conditions: 12 h, 1 µM, compound concentration 1 uM

Structure (SMILES)	Total Cell Count
CC(C)COc1ccc(CNC(=O)N(Cc2ccc(F)cc2)C2CCN(C)CC2)cc1 [PIMAVANSERIN]	179 and 160
CC(C)(C)c1ccc(CSc2cnn(C(C)(C)C)c(=O)c2Cl)cc1 [PYRIDABEN]	148 and 142

Same assay, conditions: 12 h, 10 µM, compound concentration 10 uM

Structure (SMILES)	Population Apoptotic (%)	Population Fragmented Nuclei (%)	Population Healthy Nuclei (%)	Population Hoechst High Intensity Objects (%)	Population Membrane Permeable-Phenotype (%)	Population Mitochondria Different-Phenotype (%)	Population Mitotic Cells (%)	Population Normal (%)	Population Pyknosed Nuclei (%)	Population Tubulin-Different-Phenotype (%)
CC(C)COc1ccc(CNC(=O)N(Cc2ccc(F)cc2)C2CCN(C)CC2)cc1 [PIMAVANSERIN]	56% and 51%	18% and 31%	65% and 42%	1% and 4%	0% and 2%	42% and 32%	43% and 48%	98% and 95%	16% and 26%	93% and 81%
CC(C)(C)c1ccc(CSc2cnn(C(C)(C)C)c(=O)c2Cl)cc1 [PYRIDABEN]	25% and 47%	11% and 25%	68% and 49%	4% and 1%	2% and 12%	5% and 4%	74% and 52%	95% and 98%	20% and 25%	35% and 54%

Same assay, conditions: 12 h, 10 µM, compound concentration 10 uM

Structure (SMILES)	Total Cell Count
CC(C)COc1ccc(CNC(=O)N(Cc2ccc(F)cc2)C2CCN(C)CC2)cc1 [PIMAVANSERIN]	185
CC(C)(C)c1ccc(CSc2cnn(C(C)(C)C)c(=O)c2Cl)cc1 [PYRIDABEN]	139 and 136

Same assay, conditions: 24 h, 1 µM, compound concentration 1 uM

Structure (SMILES)	Population Apoptotic (%)	Population Fragmented Nuclei (%)	Population Healthy Nuclei (%)	Population Hoechst High Intensity Objects (%)	Population Membrane Permeable-Phenotype (%)	Population Mitochondria Different-Phenotype (%)	Population Mitotic Cells (%)	Population Normal (%)	Population Pyknosed Nuclei (%)	Population Tubulin-Different-Phenotype (%)
CC(C)COc1ccc(CNC(=O)N(Cc2ccc(F)cc2)C2CCN(C)CC2)cc1 [PIMAVANSERIN]	60% and 52%	21% and 39%	65% and 46%	2%	1% and 4%	5% and 9%	39% and 47%	97%	12% and 13%	47% and 76%
CC(C)(C)c1ccc(CSc2cnn(C(C)(C)C)c(=O)c2Cl)cc1 [PYRIDABEN]	35% and 36%	17% and 30%	71% and 48%	0% and 4%	0% and 7%	2% and 8%	64% and 63%	99% and 95%	11% and 21%	20% and 50%

Same assay, conditions: 24 h, 1 µM, compound concentration 1 uM

Structure (SMILES)	Total Cell Count
CC(C)COc1ccc(CNC(=O)N(Cc2ccc(F)cc2)C2CCN(C)CC2)cc1 [PIMAVANSERIN]	186 and 157
CC(C)(C)c1ccc(CSc2cnn(C(C)(C)C)c(=O)c2Cl)cc1 [PYRIDABEN]	148

Same assay, conditions: 24 h, 10 µM, compound concentration 10 uM

Structure (SMILES)	Population Apoptotic (%)	Population Fragmented Nuclei (%)	Population Healthy Nuclei (%)	Population Hoechst High Intensity Objects (%)	Population Membrane Permeable-Phenotype (%)	Population Mitochondria Different-Phenotype (%)	Population Mitotic Cells (%)	Population Normal (%)	Population Pyknosed Nuclei (%)	Population Tubulin-Different-Phenotype (%)
CC(C)COc1ccc(CNC(=O)N(Cc2ccc(F)cc2)C2CCN(C)CC2)cc1 [PIMAVANSERIN]	83% and 69%	13% and 27%	67% and 50%	4% and 8%	0% and 3%	41% and 38%	16% and 30%	95% and 91%	18% and 21%	92% and 96%
CC(C)(C)c1ccc(CSc2cnn(C(C)(C)C)c(=O)c2Cl)cc1 [PYRIDABEN]	56% and 54%	13% and 28%	62% and 48%	2% and 0%	1% and 9%	7% and 9%	43% and 45%	97% and 99%	23% and 22%	40% and 53%

Same assay, conditions: 24 h, 10 µM, compound concentration 10 uM

Structure (SMILES)	Total Cell Count
CC(C)COc1ccc(CNC(=O)N(Cc2ccc(F)cc2)C2CCN(C)CC2)cc1 [PIMAVANSERIN]	170 and 167
CC(C)(C)c1ccc(CSc2cnn(C(C)(C)C)c(=O)c2Cl)cc1 [PYRIDABEN]	139 and 136

Same assay, conditions: 48 h, 1 µM, compound concentration 1 uM

Structure (SMILES)	Population Apoptotic (%)	Population Fragmented Nuclei (%)	Population Healthy Nuclei (%)	Population Hoechst High Intensity Objects (%)	Population Membrane Permeable-Phenotype (%)	Population Mitochondria Different-Phenotype (%)	Population Normal (%)	Population Pyknosed Nuclei (%)	Population Tubulin-Different-Phenotype (%)	Total Cell Count
CC(C)COc1ccc(CNC(=O)N(Cc2ccc(F)cc2)C2CCN(C)CC2)cc1 [PIMAVANSERIN]	88% and 52%	27% and 44%	62% and 44%	3% and 5%	1% and 4%	3% and 12%	96% and 94%	9% and 10%	45% and 64%	204 and 167
CC(C)(C)c1ccc(CSc2cnn(C(C)(C)C)c(=O)c2Cl)cc1 [PYRIDABEN]	50% and 45%	27% and 43%	62% and 41%	1% and 4%	0% and 6%		98% and 95%	9% and 15%	28% and 63%	164 and 153

Same assay, conditions: 48 h, 1 µM, compound concentration 1 uM

Structure (SMILES)	Population Mitotic Cells (%)
CC(C)(C)c1ccc(CSc2cnn(C(C)(C)C)c(=O)c2Cl)cc1 [PYRIDABEN]	50% and 54%

Same assay, conditions: 48 h, 10 µM, compound concentration 10 uM

Structure (SMILES)	Population Apoptotic (%)	Population Fragmented Nuclei (%)	Population Healthy Nuclei (%)	Population Hoechst High Intensity Objects (%)	Population Membrane Permeable-Phenotype (%)	Population Mitochondria Different-Phenotype (%)	Population Normal (%)	Population Pyknosed Nuclei (%)	Population Tubulin-Different-Phenotype (%)	Total Cell Count
CC(C)COc1ccc(CNC(=O)N(Cc2ccc(F)cc2)C2CCN(C)CC2)cc1 [PIMAVANSERIN]	92% and 75%	15% and 30%	67% and 53%	12% and 6%	0% and 3%	44% and 41%	87% and 93%	17% and 16%	91% and 92%	163 and 159
CC(C)(C)c1ccc(CSc2cnn(C(C)(C)C)c(=O)c2Cl)cc1 [PYRIDABEN]	72% and 63%	19% and 36%	62% and 48%	4% and 5%	0% and 8%	8% and 10%	95% and 94%	18% and 15%	49% and 58%	143 and 131

Same assay, conditions: 48 h, 10 µM, compound concentration 10 uM

Structure (SMILES)	Population Mitotic Cells (%)
CC(C)(C)c1ccc(CSc2cnn(C(C)(C)C)c(=O)c2Cl)cc1 [PYRIDABEN]	28% and 36%

— ChEMBL document CHEMBL5724801, “EUbOPEN Chemogenomics Library - Multiplex” (2024)
